In ChEMBL document CHEMBL4689842, “EUbOPEN Chemogenomics Library wave 1” (2021):

Key:
[1] = system: U2OS; assay: Multiplex assay against U2OS; format: toxicity, cell-based; details: human
In short: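 Four dyes were applied at seeding to live cells: Hoechst33342, BioTracker Green Microtubule Cytoskeleton Dye, MitoTracker Red and Annexin V Alexa Fluor 680. Imaging after compound addition used a CQ1 microscope at 37°C and 5% CO2. CellPathfinder machine-learning gating then sorted cells into Hoechst high-intensity objects or normal cells, normal cells into healthy, pyknosed or fragmented nuclei, and pyknosed cells into mitotic or apoptotic, with tubulin, mitochondrial-mass and membrane-permeability phenotypes given as per cents of healthy-nucleus cells.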

[2] = system: U2OS; assay: Incucyte cell viability with U2OS; format: toxicity, cell-based; details: human, 10 µM, compound concentration 10 uM; note: filed as whole numbers so only -1 and 0 and 1 occur
[3] = 12 h, 1 µM, compound concentration 1 uM, replicate 1
[4] = 12 h, 1 µM, compound concentration 1 uM, replicate 2
[5] = 12 h, 10 µM, compound concentration 10 uM, replicate 1
[6] = 12 h, 10 µM, compound concentration 10 uM, replicate 2
[7] = 24 h, 1 µM, compound concentration 1 uM, replicate 1
[8] = 24 h, 1 µM, compound concentration 1 uM, replicate 2
[9] = 24 h, 10 µM, compound concentration 10 uM, replicate 1
[10] = 24 h, 10 µM, compound concentration 10 uM, replicate 2
[11] = 48 h, 1 µM, compound concentration 1 uM, replicate 1
[12] = 48 h, 1 µM, compound concentration 1 uM, replicate 2
[13] = 48 h, 10 µM, compound concentration 10 uM, replicate 1
[14] = 48 h, 10 µM, compound concentration 10 uM, replicate 2

N#CCNC(=O)c1ccc(-c2ccnc(Nc3ccc(N4CCOCC4)cc3)n2)cc1 [MOMELOTINIB]
Population Apoptotic (%) [1, 3]: 70% | Population Fragmented Nuclei (%) [1, 3]: 12% | Population Healthy Nuclei (%) [1, 3]: 77% | Population Hoechst High Intensity Objects (%) [1, 3]: 5% | Population Membrane Permeable-Phenotype (%) [1, 3]: 9% | Population Mitochondria Different-Phenotype (%) [1, 3]: 6% | Population Mitotic Cells (%) [1, 3]: 29% | Population Normal (%) [1, 3]: 94% | Population Pyknosed Nuclei (%) [1, 3]: 10% | Population Tubulin-Different-Phenotype (%) [1, 3]: 18% | Total Cell Count [1, 3]: 3583 | Population Apoptotic (%) [1, 4]: 60% | Population Fragmented Nuclei (%) [1, 4]: 1% | Population Healthy Nuclei (%) [1, 4]: 88% | Population Hoechst High Intensity Objects (%) [1, 4]: 8% | Population Membrane Permeable-Phenotype (%) [1, 4]: 2% | Population Mitochondria Different-Phenotype (%) [1, 4]: 13% | Population Mitotic Cells (%) [1, 4]: 40% | Population Normal (%) [1, 4]: 91% | Population Pyknosed Nuclei (%) [1, 4]: 9% | Population Tubulin-Different-Phenotype (%) [1, 4]: 11% | Total Cell Count [1, 4]: 3119 | Population Apoptotic (%) [1, 5]: 44% | Population Fragmented Nuclei (%) [1, 5]: 18% | Population Healthy Nuclei (%) [1, 5]: 57% | Population Hoechst High Intensity Objects (%) [1, 5]: 6% | Population Membrane Permeable-Phenotype (%) [1, 5]: 10% | Population Mitochondria Different-Phenotype (%) [1, 5]: 20% | Population Mitotic Cells (%) [1, 5]: 55% | Population Normal (%) [1, 5]: 93% | Population Pyknosed Nuclei (%) [1, 5]: 23% | Population Tubulin-Different-Phenotype (%) [1, 5]: 20% | Total Cell Count [1, 5]: 180 | Population Apoptotic (%) [1, 6]: 13% | Population Fragmented Nuclei (%) [1, 6]: 27% | Population Healthy Nuclei (%) [1, 6]: 47% | Population Hoechst High Intensity Objects (%) [1, 6]: 10% | Population Membrane Permeable-Phenotype (%) [1, 6]: 0% | Population Mitochondria Different-Phenotype (%) [1, 6]: 6% | Population Mitotic Cells (%) [1, 6]: 86% | Population Normal (%) [1, 6]: 89% | Population Pyknosed Nuclei (%) [1, 6]: 24% | Population Tubulin-Different-Phenotype (%) [1, 6]: 6% | Total Cell Count [1, 6]: 56 | Population Apoptotic (%) [1, 7]: 42% | Population Fragmented Nuclei (%) [1, 7]: 14% | Population Healthy Nuclei (%) [1, 7]: 78% | Population Hoechst High Intensity Objects (%) [1, 7]: 3% | Population Membrane Permeable-Phenotype (%) [1, 7]: 10% | Population Mitochondria Different-Phenotype (%) [1, 7]: 9% | Population Mitotic Cells (%) [1, 7]: 57% | Population Normal (%) [1, 7]: 96% | Population Pyknosed Nuclei (%) [1, 7]: 7% | Population Tubulin-Different-Phenotype (%) [1, 7]: 17% | Total Cell Count [1, 7]: 3609 | Population Apoptotic (%) [1, 8]: 66% | Population Fragmented Nuclei (%) [1, 8]: 7% | Population Healthy Nuclei (%) [1, 8]: 86% | Population Hoechst High Intensity Objects (%) [1, 8]: 10% | Population Membrane Permeable-Phenotype (%) [1, 8]: 6% | Population Mitochondria Different-Phenotype (%) [1, 8]: 15% | Population Mitotic Cells (%) [1, 8]: 33% | Population Normal (%) [1, 8]: 89% | Population Pyknosed Nuclei (%) [1, 8]: 5% | Population Tubulin-Different-Phenotype (%) [1, 8]: 8% | Total Cell Count [1, 8]: 3108 | Population Apoptotic (%) [1, 9]: 61% | Population Fragmented Nuclei (%) [1, 9]: 20% | Population Healthy Nuclei (%) [1, 9]: 46% | Population Hoechst High Intensity Objects (%) [1, 9]: 8% | Population Membrane Permeable-Phenotype (%) [1, 9]: 13% | Population Mitochondria Different-Phenotype (%) [1, 9]: 20% | Population Mitotic Cells (%) [1, 9]: 38% | Population Normal (%) [1, 9]: 91% | Population Pyknosed Nuclei (%) [1, 9]: 33% | Population Tubulin-Different-Phenotype (%) [1, 9]: 20% | Total Cell Count [1, 9]: 194 | Population Apoptotic (%) [1, 10]: 45% | Population Fragmented Nuclei (%) [1, 10]: 31% | Population Healthy Nuclei (%) [1, 10]: 52% | Population Hoechst High Intensity Objects (%) [1, 10]: 5% | Population Membrane Permeable-Phenotype (%) [1, 10]: 28% | Population Mitochondria Different-Phenotype (%) [1, 10]: 34% | Population Mitotic Cells (%) [1, 10]: 54% | Population Normal (%) [1, 10]: 94% | Population Pyknosed Nuclei (%) [1, 10]: 16% | Population Tubulin-Different-Phenotype (%) [1, 10]: 14% | Total Cell Count [1, 10]: 59 | Population Apoptotic (%) [1, 11]: 27% | Population Fragmented Nuclei (%) [1, 11]: 9% | Population Healthy Nuclei (%) [1, 11]: 82% | Population Hoechst High Intensity Objects (%) [1, 11]: 3% | Population Membrane Permeable-Phenotype (%) [1, 11]: 2% | Population Mitochondria Different-Phenotype (%) [1, 11]: 18% | Population Mitotic Cells (%) [1, 11]: 72% | Population Normal (%) [1, 11]: 96% | Population Pyknosed Nuclei (%) [1, 11]: 7% | Population Tubulin-Different-Phenotype (%) [1, 11]: 19% | Total Cell Count [1, 11]: 3211 | Population Apoptotic (%) [1, 12]: 100% | Population Fragmented Nuclei (%) [1, 12]: 7% | Population Healthy Nuclei (%) [1, 12]: 89% | Population Hoechst High Intensity Objects (%) [1, 12]: 2% | Population Membrane Permeable-Phenotype (%) [1, 12]: 8% | Population Mitochondria Different-Phenotype (%) [1, 12]: 17% | Population Mitotic Cells (%) [1, 12]: 0% | Population Normal (%) [1, 12]: 97% | Population Pyknosed Nuclei (%) [1, 12]: 2% | Population Tubulin-Different-Phenotype (%) [1, 12]: 22% | Total Cell Count [1, 12]: 3226 | Population Apoptotic (%) [1, 13]: 72% | Population Fragmented Nuclei (%) [1, 13]: 29% | Population Healthy Nuclei (%) [1, 13]: 26% | Population Hoechst High Intensity Objects (%) [1, 13]: 4% | Population Membrane Permeable-Phenotype (%) [1, 13]: 20% | Population Mitochondria Different-Phenotype (%) [1, 13]: 20% | Population Mitotic Cells (%) [1, 13]: 27% | Population Normal (%) [1, 13]: 95% | Population Pyknosed Nuclei (%) [1, 13]: 43% | Population Tubulin-Different-Phenotype (%) [1, 13]: 25% | Total Cell Count [1, 13]: 241 | Population Apoptotic (%) [1, 14]: 53% | Population Fragmented Nuclei (%) [1, 14]: 33% | Population Healthy Nuclei (%) [1, 14]: 44% | Population Hoechst High Intensity Objects (%) [1, 14]: 11% | Population Membrane Permeable-Phenotype (%) [1, 14]: 26% | Population Mitochondria Different-Phenotype (%) [1, 14]: 38% | Population Mitotic Cells (%) [1, 14]: 46% | Population Normal (%) [1, 14]: 88% | Population Pyknosed Nuclei (%) [1, 14]: 22% | Population Tubulin-Different-Phenotype (%) [1, 14]: 26% | Total Cell Count [1, 14]: 71 | Growth Rate ([2]; 0 h, replicate number 2, timepoint 0 hours): 1 | Growth Rate ([2]; 12 h, replicate number 1, timepoint 12 hours): 1 | Growth Rate ([2]; 18 h, replicate number 1, timepoint 18 hours): 0 | Growth Rate ([2]; 24 h, replicate number 1, timepoint 24 hours): 0
